Consider three compounds from PMC6190495 (Journal of Pharmaceutical Analysis, 2018).

Where two headings read alike, the source gives them in different places.

Data set [1] is classed as in vivo, human. The following applies: for Tmax / concentration at 2 h / half-life: human, po; for AUC0-t: single oral tablet 4/1.25 mg, fasting, mean ± SD. An outline of the steps:
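Ten healthy Chinese volunteers, fasted at least 10 h overnight, took one oral ACE-inhibitor/diuretic combination tablet (4 mg/1.25 mg) with 240 mL warm water. Blood was drawn into two K2EDTA tubes pre-dose and at 0.25–48 h. One tube was spun (3000 rpm, 10 min) for plasma and the other kept as whole blood, both stored at −80 °C. Parent drugs were extracted by acetonitrile precipitation and the metabolite by 14% perchloric acid, then measured by LC-MS/MS against internal standard. AUC0-t ran to 6 h for the ACE inhibitor and to 48 h otherwise.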

The conditions of data set [2]: cited from earlier work.
For data set [3] the following is noted: cited from earlier work. The source holds these as a separate data set.
Where [4] appears, read: whole blood, dose 1.5 mg, indapamide sustained-release tablets, ref 11.
The mark [5] stands for this setting: whole blood, dose 1.5 mg, indapamide sustained-release tablets, ref 21.

For orientation: Tmax means the time at which the peak concentration occurs. For orientation: half-life means the time in which the quantity being followed falls by half. As usually defined, the Cmax is the maximum level reached in the sampled fluid or tissue. `CCC[C@H](N[C@@H](C)C(=O)N1[C@H](C(=O)O)C[C@@H]2CCCC[C@@H]21)C(=O)OCC` [Perindopril, perindopril]: the Tmax was 0.65 ± 0.1 h in data set [1] (plasma); 0.7 ± 0.2 h in data set [1] (whole blood); 0.66 ± 0.2 h in data set [3] (plasma, dose 4 mg, ref 16); 0.66 ± 0.2 h in data set [3] (plasma, dose 4 mg, ref 22); 0.75 h in data set [3] (plasma, dose 4 mg, ref 24). In addition, the concentration at 2 h in data set [1] (plasma) worked out at 11.1 ng/mL; in data set [1] (whole blood), 7.35 ng/mL. Besides, the results for the half-life in data set [1] (plasma) and in data set [1] (whole blood) were 57.6 ± 18 min and 66.6 ± 24 min, respectively. Also, the AUC0-t in data set [1] (plasma, t = 6 h) is listed as 51.4 ± 12.8 ng·h/mL; in data set [3] (plasma, dose 4 mg, t = 5 h), 70.3 ± 14.4 ng·h/mL; in data set [3] (plasma, dose 4 mg, t = 96 h), 41.7 ± 10.0 ng·h/mL; in data set [3] (plasma, dose 4 mg, t = 120 h), 106 ± 32 ng·h/mL. Further, in data set [2], the Binding in blood entry is “bind mainly to plasma protein in blood”. Also, the Cmax in data set [3] (plasma, dose 4 mg, ref 16) is on record as 36.5 ± 11.4 ng/mL; in data set [3] (plasma, dose 4 mg, ref 22), 63.9 ± 18.0 ng/mL; in data set [3] (plasma, dose 4 mg, ref 24), 72 ± 20 ng/mL.
Consider `CC1Cc2ccccc2N1NC(=O)c1ccc(Cl)c(S(N)(=O)=O)c1` (stereo not shown) [Indapamide, indapamide], for which the time to peak (Tmax) in data set [1] (plasma) is 1.8 ± 0.8 h; in data set [1] (whole blood) it was 1.6 ± 0.6 h; in data set [3] (whole blood, dose 1.25 mg), 2.4 ± 1.1 h; in data set [3] (setting [4]) it was 10.3 ± 5.3 h; in data set [3] (setting [5]) it was 8.0 ± 3.0 h. The concentration at 2 h came out at 5.32 ng/mL in data set [1] (plasma) and 14.9 ng/mL in data set [1] (whole blood). The figures for the half-life in data set [1] (plasma) and in data set [1] (whole blood) were 804 ± 144 min and 810 ± 96 min, respectively. Also, the AUC0-t was 882 ± 126 ng·h/mL in data set [1] (whole blood, t = 48 h); 1152 ± 429 ng·h/mL in data set [3] (whole blood, dose 1.25 mg, t = 96 h); 1318 ± 303 ng·h/mL in data set [3] (whole blood, dose 1.5 mg, indapamide sustained-release tablets, t = 96 h, ref 11); 1268 ± 279 ng·h/mL in data set [3] (whole blood, dose 1.5 mg, indapamide sustained-release tablets, t = 96 h, ref 21). The “Binding to the red blood cell” value in data set [2] is listed as “high binding to the red blood cell”. In addition, the Cmax in data set [3] (setting [4]) is given as 43.6 ± 16.1 ng/mL; in data set [3] (setting [5]), 41.1 ± 7.6 ng/mL.
Regarding `CCC[C@H](N[C@@H](C)C(=O)N1[C@H](C(=O)O)C[C@@H]2CCCC[C@@H]21)C(=O)O` [Perindoprilat, perindoprilat], the time of peak concentration (Tmax) in data set [1] (plasma) is 6.4 ± 1.3 h; in data set [1] (whole blood), 5.8 ± 1.1 h; in data set [3] (plasma, dose 4 mg, ref 22) it was 6.3 ± 1.2 h; in data set [3] (plasma, dose 4 mg, ref 23), 4.3 ± 2.9 h; in data set [3] (plasma, dose 4 mg, ref 24), 6 h. Also, the concentration at 2 h in data set [1] (plasma) stood at 2.49 ng/mL; in data set [1] (whole blood), 1.31 ng/mL. Also, the figures for the half-life in data set [1] (plasma) and in data set [1] (whole blood) were 1020 ± 390 min and 1090 ± 438 min, respectively. Also, the AUC0-t is recorded as 108 ± 34.7 ng·h/mL in data set [1] (plasma, t = 48 h); 111 ± 18.4 ng·h/mL in data set [3] (plasma, dose 4 mg, t = 72 h, ref 22); 92 ± 30 ng·h/mL in data set [3] (plasma, dose 4 mg, t = 72 h, ref 23); 191 ± 76 ng·h/mL in data set [3] (plasma, dose 4 mg, t = 120 h). Besides, the Cmax in data set [3] (plasma, dose 4 mg, one significant digit) is 5 ± 2 ng/mL; in data set [3] (plasma, dose 4 mg, ref 22), 5.91 ± 2.9 ng/mL; in data set [3] (plasma, dose 4 mg, ref 24) it was 4.9 ± 2.7 ng/mL.
